According to ChEMBL document CHEMBL1133552, “Synthesis and evaluation of pharmacological and pharmacokinetic properties of 11H-[1,2,4]triazolo[4,5-c][2,3]benzodiazepin-3(2H)-ones” (J Med Chem, 2000):

Legend:
[1] = Relative Lipophilicity measured by reversed-phase high performance thin-layer chromatography (RP-HPTLC); format: physicochemical
Procedure, shortened: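 Reversed-phase TLC; plates dried 105 °C, 1 h; mobile phase acetone/water 2:1 (v/v); 1 µL of 3 mg/mL CHCl3 solution spotted; five runs with varied placement; mean Rf converted via Rm = log[(1/Rf) - 1].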

[2] = Therapeutic index is the ratio between TD50 and ED50 (from the clonic phase of the audiogenic seizures); ND means not detectable
Procedure, shortened: (§1)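 Therapeutic index = TD50 (rotarod, ip) divided by ED50 for clonic phase of audiogenic seizures in DBA/2 mice; both by Litchfield-Wilcoxon, at least 32 animals each.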

[3] = Evaluated for anticonvulsant property in DBA/2 mice against Locomotion assessed by Rotarod test (ip administration); format: functional, Mus musculus
Procedure, shortened: (§2)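 Rotarod (3-cm diameter, 8 rpm): trained mice in groups of 10 tested 30 min after ip dosing; failure to stay on for 2 min = impairment. TD50 by Litchfield-Wilcoxon, at least 32 animals per value.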

[4] = Evaluated for anticonvulsant property in DBA/2 mice against Locomotion assessed by Rotarod test (ip administration); value ranges from 34-77.8; format: functional, Mus musculus; procedure, shortened: as §2
[5] = Evaluated for anticonvulsant property in DBA/2 mice against Audiogenic seizures during clonic phase (ip administration); value ranges from 26.0-44.2; format: functional; conditions: Mus musculus
Procedure, shortened: (§3)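 DBA/2 mice, genetically sound-susceptible (8-12 g, 22-25 days old, either sex), groups of 10; drug ip in 50% DMSO/50% saline (0.1 mL/10 g), auditory stimulation 30 min later; latency and incidence of clonic and tonic phases scored; ED50 via Litchfield-Wilcoxon, at least 32 animals per value.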

[6] = Evaluated for anticonvulsant property in DBA/2 mice against Locomotion assessed by Rotarod test (ip administration); value ranges from 87.3-231; format: functional, Mus musculus; procedure, shortened: as §2
[7] = tested on: Mus musculus; assay: Anticonvulsant activity was determined when tested at 15 min from intraperitoneal administration; format: functional; conditions: ip, 0.25 h
[8] = Evaluated for anticonvulsant property in DBA/2 mice against Audiogenic seizures during clonic phase (ip administration); ranges from [39.2-81.1]; format: functional; conditions: Mus musculus; procedure, shortened: as §3
[9] = Evaluated for anticonvulsant property in DBA/2 mice against Audiogenic seizures during tonic phase (ip administration); ranges from [32.5-57.4]; format: functional; conditions: Mus musculus; procedure, shortened: as §3
[10] = Evaluated for anticonvulsant property in DBA/2 mice against Audiogenic seizures during clonic phase (ip administration); value ranges from 46.0-132; format: functional; conditions: Mus musculus; procedure, shortened: as §3
[11] = Evaluated for anticonvulsant property in DBA/2 mice against Audiogenic seizures during tonic phase (ip administration); value ranges from 41.5-78.8; format: functional; conditions: Mus musculus; procedure, shortened: as §3
[12] = Evaluated for anticonvulsant property in DBA/2 mice against Locomotion assessed by Rotarod test (ip administration); value ranges from 59.4-99.3; format: functional, Mus musculus; procedure, shortened: as §2
[13] = Evaluated for anticonvulsant property in Swiss mice against PTZ induced seizures; value ranges from 43.8-79.1; format: functional; conditions: Mus musculus
Procedure, shortened: (§4)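 Male Swiss mice given drug ip (50% DMSO/50% saline) 45 min before sc PTZ at CD97 (85 mg/kg); watched 30 min; protection = no clonic spasm lasting at least 5 s; ED50 by Litchfield-Wilcoxon.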

[14] = Evaluated for anticonvulsant property in DBA/2 mice against Audiogenic seizures during tonic phase (ip administration); value ranges from 8.04-21.3; format: functional; conditions: Mus musculus; procedure, shortened: as §3
[15] = Evaluated for anticonvulsant property in DBA/2 mice against Audiogenic seizures during clonic phase (ip administration); value ranges from 10.5-38.2; format: functional; conditions: Mus musculus; procedure, shortened: as §3
[16] = Evaluated for anticonvulsant property in Swiss mice against MES induced seizures; value ranges from 26.8-45.8; format: functional; conditions: Mus musculus
[17] = Therapeutic index is the ratio between TD50 and ED50 (from the clonic phase of the audiogenic seizures); conditions: read-out: TI; procedure, shortened: as §1
[18] = Evaluated for anticonvulsant property in Swiss mice against MES induced seizures; value ranges from 62.4 - 92.1; format: functional; conditions: Mus musculus
[19] = Evaluated for anticonvulsant property in DBA/2 mice against Audiogenic seizures during tonic phase (ip administration); value ranges from 41.3-82.3; format: functional; conditions: Mus musculus; procedure, shortened: as §3
[20] = Evaluated for anticonvulsant property in Swiss mice against PTZ induced seizures; value ranges from 72.2 - 114; format: functional; conditions: Mus musculus; procedure, shortened: as §4
[21] = Evaluated for anticonvulsant property in DBA/2 mice against Audiogenic seizures during clonic phase (ip administration); value ranges from 60.3-91.0; format: functional; conditions: Mus musculus; procedure, shortened: as §3
[22] = Evaluated for anticonvulsant property in DBA/2 mice against audiogenic Seizures after pretreatment with Aniracetam during tonic phase, *p<0.01; value ranges from 12.7-45.5; format: functional; conditions: Mus musculus
[23] = Evaluated for anticonvulsant property in Swiss mice against MES induced seizures; ranges from [18.6-51.0]; format: functional; conditions: Mus musculus
[24] = Evaluated for anticonvulsant property in DBA/2 mice against Audiogenic seizures during clonic phase (ip administration); value ranges from 11.8-22.0; format: functional; conditions: Mus musculus; procedure, shortened: as §3
[25] = Evaluated for anticonvulsant property in Swiss mice against PTZ induced seizures; value ranges from 41.5-78.8; format: functional; conditions: Mus musculus; procedure, shortened: as §4
[26] = Evaluated for anticonvulsant property in DBA/2 mice against Locomotion assessed by Rotarod test (ip administration); value ranges from 46.2-99.8; format: functional, Mus musculus; procedure, shortened: as §2
[27] = Evaluated for anticonvulsant property in DBA/2 mice against AMPA induced seizures during clonic phase; value ranges from 13.8-37.2; format: functional; conditions: Mus musculus
[28] = Evaluated for anticonvulsant property in DBA/2 mice against Audiogenic seizures during tonic phase (ip administration); value ranges from 8.67-11.93; format: functional; conditions: Mus musculus; procedure, shortened: as §3
[29] = Evaluated for anticonvulsant property in DBA/2 mice against audiogenic Seizures after pretreatment with Aniracetam during clonic phase, *p<0.01; value ranges from 20.5-71.9; format: functional; conditions: Mus musculus
[30] = Evaluated for anticonvulsant property in DBA/2 mice against AMPA induced seizures during tonic phase; value ranges from 11.4-28.7; format: functional; conditions: Mus musculus
[31] = Evaluated for anticonvulsant property in Swiss mice against PTZ induced seizures; value ranges from 51.8-113; format: functional; conditions: Mus musculus; procedure, shortened: as §4
[32] = Evaluated for anticonvulsant property in DBA/2 mice against Audiogenic seizures during tonic phase (ip administration); value ranges from 15.4-49.4; conditions: Mus musculus
[33] = Evaluated for anticonvulsant property in DBA/2 mice against Locomotion assessed by Rotarod test (ip administration); value ranges from 73.8-206; format: functional, Mus musculus; procedure, shortened: as §2
[34] = Evaluated for anticonvulsant property in DBA/2 mice against Audiogenic seizures during clonic phase (ip administration); value ranges from 32.5-61.2; conditions: Mus musculus
[35] = Evaluated for anticonvulsant property in Swiss mice against MES induced seizures; ranges from [45.6-80.3]; format: functional; conditions: Mus musculus
[36] = Evaluated for anticonvulsant property in DBA/2 mice against AMPA induced seizures during tonic phase; value ranges from 20.6-50.3; format: functional; conditions: Mus musculus
[37] = Evaluated for anticonvulsant property in Swiss mice against PTZ induced seizures; value ranges from 45.6-80.3; format: functional; conditions: Mus musculus; procedure, shortened: as §4
[38] = Evaluated for anticonvulsant property in DBA/2 mice against AMPA induced seizures during clonic phase; value ranges from 27.5-64.3; format: functional; conditions: Mus musculus
[39] = Evaluated for anticonvulsant property in DBA/2 mice against Locomotion assessed by Rotarod test (ip administration); value ranges from 65.1-126; format: functional, Mus musculus; procedure, shortened: as §2
[40] = Evaluated for anticonvulsant property in DBA/2 mice against audiogenic Seizures after pretreatment with Aniracetam during tonic phase, *p<0.01; value ranges from 23.5-62.7; format: functional; conditions: Mus musculus
[41] = Evaluated for anticonvulsant property in Swiss mice against MES induced seizures; value ranges from 33.5-56.0; format: functional; conditions: Mus musculus
[42] = Evaluated for anticonvulsant property in DBA/2 mice against audiogenic Seizures after pretreatment with Aniracetam during clonic phase; value ranges from 28.3-91.5; format: functional; conditions: Mus musculus
[43] = Evaluated for anticonvulsant property in DBA/2 mice against Audiogenic seizures during clonic phase (ip administration); value ranges from 16.3-[…]; format: functional; conditions: Mus musculus; procedure, shortened: as §3
[44] = Evaluated for anticonvulsant property in DBA/2 mice against Audiogenic seizures during tonic phase (ip administration); value ranges from 14.3-31.9; format: functional; conditions: Mus musculus; procedure, shortened: as §3

For `COc1cc2c(cc1OC)C(c1ccc([N+](=O)[O-])cc1)=NNC(=O)C2`, the Rm [1] was -0.145, the TI [2] was “Not detectable” and the TD50 [3] was greater than 150 µM/kg.

For `COc1cc2c(cc1OC)C(c1cccc([N+](=O)[O-])c1)=NNC(=O)C2`, the Rm [1] was -0.181, the TI [2] was “Not detectable” and the TD50 [3] was greater than 150 µM/kg.

Work on `COc1cc2c(cc1OC)C(c1cccc(N)c1)=NNC(=O)C2` yielded a Rm [1] of -0.619 and a TD50 [4] of 51.5 µM/kg.

With `COc1cc2c(cc1OC)C(c1ccccc1)=NNC(=O)C2` the ED50 [5] was 33.9 µmol/kg, the Rm [1] was -0.28 and the TD50 [6] was 142 µM/kg.

`COc1cc2c(cc1OC)C(c1ccc(N)cc1)=NNC(=O)C2` showed a Rm [1] of -0.647, an ED50 [7] greater than 50 µmol/kg and a TD50 [3] of 56.8 µM/kg.

Molecule `COc1cc2c(cc1OC)C(c1cccc([N+](=O)[O-])c1)=Nn1c(O)nnc1C2` has a Rm [1] of -0.402, a TD50 [3] greater than 150 µM/kg and an ED50 [8] of 56.4 µmol/kg. The ED50 [9] was 43.2 µmol/kg.

Molecule `COc1cc2c(cc1OC)C(c1ccc(F)cc1)=NNC(=O)C2` has a Rm [1] of -0.28, an ED50 [10] of 78 µmol/kg and an ED50 [11] of 57.2 µmol/kg. For the same molecule, the TD50 [3] was greater than 150 µM/kg.

In the case of `COc1cc2c(cc1OC)C(c1cccc(N)c1)=Nn1c(O)nnc1C2`, the TD50 [12] is reported as 76.8 µM/kg, the Rm [1] is reported as -0.74 and the ED50 [13] is reported as 58.9 µmol/kg. For the same molecule, the ED50 [14] was 13.1 µmol/kg, the ED50 [15] was 20.1 µmol/kg and the ED50 [16] was 35.1 µmol/kg. The selectivity ratio [17] was 3.8.

With `COc1cc2c(cc1OC)C(c1ccc([N+](=O)[O-])cc1)=Nn1c(O)nnc1C2` the ED50 [18] was 75.8 µmol/kg, the Rm [1] was -0.368 and the ED50 [19] was 58.3 µmol/kg. It also gave a TD50 [3] greater than 150 µM/kg, an ED50 [20] of 90.7 µmol/kg and an ED50 [21] of 74.1 µmol/kg.

Molecule `COc1cc2c(cc1OC)C(c1ccc(N)cc1)=Nn1c(O)nnc1C2` has a Rm [1] of -0.837, an ED50 [22] of 24.1 µmol/kg and an ED50 [7] of 27.8 µmol/kg. For the same molecule, the ED50 [23] was 30.8 µmol/kg, the ED50 [24] was 16.1 µmol/kg and the ED50 [25] was 57.2 µmol/kg. The TD50 [26] was 65.8 µM/kg, the ED50 [27] was 22.1 µmol/kg and the ED50 [28] was 10.2 µmol/kg. It also gave a selectivity ratio [17] of 4, an ED50 [29] of 38.4 µmol/kg and an ED50 [30] of 18.1 µmol/kg.

Work on `COc1cc2c(cc1OC)C(c1ccccc1)=Nn1c(O)nnc1C2` yielded a Rm [1] of -0.508, an ED50 [31] of 76.5 µmol/kg and an ED50 [32] of 27.5 µmol/kg. The TD50 [33] was 123 µM/kg, the ED50 [34] was 44.6 µmol/kg and the selectivity ratio [17] was 2.8. For the same molecule, the ED50 [35] was 60.5 µmol/kg.

Work on `COc1cc2c(cc1OC)C(c1ccc(F)cc1)=Nn1c(O)nnc1C2` yielded an ED50 [36] of 32.2 µmol/kg, an ED50 [37] of 60.5 µmol/kg and a Rm [1] of -0.402. For the same molecule, the ED50 [38] was 42.1 µmol/kg, the TD50 [39] was 90.6 µM/kg and the ED50 [40] was 38.4 µmol/kg. It also gave an ED50 [41] of 43.4 µmol/kg, an ED50 [42] of 50.9 µmol/kg and a selectivity ratio [17] of 2.8. For the same molecule, the ED50 [43] was 32.1 µmol/kg and the ED50 [44] was 21.8 µmol/kg.

`CC1=NN=C(c2ccc(N)cc2)c2cc3c(cc2C1)OCO3` [GYKI-52466] showed a Rm [1] of -0.368.
